In article PMC4153964 (Drugs in R&D, 2014):
Read-outs that look alike come from different tables or passages of the source.

Experiments:
[1] = format: in vivo, healthy Korean male volunteers; conditions: for Pharmacokinetic effect on the co-administered drug: steady-state gemigliptin 50 mg, single-dose glimepiride 4 mg
Method in brief: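 Randomized open-label crossover. Oral gemigliptin 50 mg once daily for 6 days with glimepiride 4 mg co-administered on day 7, versus single glimepiride 4 mg. Heparinized plasma was sampled to 24 h (days 6–7 at 0–14 h, day 8 at 0 h). LC–MS/MS; LLOQ 0.5 ng/mL gemigliptin, 1 ng/mL glimepiride. Non-compartmental AUC by linear-up/log-down trapezoidal method. Log-transformed GMRs with 90 % CI from mixed-effects ANOVA.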

Tolerability assessments = format: in vivo, healthy Korean male volunteers
Method in brief: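 Subjects receiving more than one dose were included. Medical staff monitored adverse events after dosing. Vital signs were taken seated after ≥5 min rest. 12-lead ECG was recorded before blood sampling. Physical examinations were done, and hematology, biochemistry and urinalysis were drawn after >8 h fasting. Investigators judged abnormal findings for clinical significance and relation to study drug.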

[2] = cited from earlier work
cytochrome P450 (CYP) = conditions: cited from earlier work
[3] = stated as known, no reference given; cited from earlier work
[4] = cited from earlier work; for t max: oral
[5] = cited from earlier work; remark: listed apart in the source
[6] = single ascending-dose study, healthy volunteers, 50–400 mg
[7] = glimepiride 4 mg + gemigliptin 50 mg, day 7
[8] = glimepiride 4 mg single dose only
[9] = another study, subjects all Caucasian
[10] = single-dose 4 mg, healthy volunteers, ref Malerczyk et al. [20]
[11] = plasma, glimepiride 4 mg single dose only

N[C@@H](CC(=O)N1CCc2c(nc(C(F)(F)F)nc2C(F)(F)F)C1)CN1CC(F)(F)CCC1=O [Gemigliptin]
t max ([1]; male, human, plasma, oral, 50 mg, t max,ss, median (min–max), plasma, day 6, gemigliptin 50 mg once daily only): 1.5 h | AUC ([1]; male, human, plasma, po, 50 mg): 0.798 µg·h/mL | Cmax ([1]; male, human, plasma, po, 50 mg, C max,ss, mean (SD), plasma, day 6, gemigliptin 50 mg once daily only, oral): 0.0802 µg/mL | Pharmacokinetic effect on the co-administered drug [1]: nor did gemigliptin affect the pharmacokinetics of single-dose glimepiride | Adverse events during dosing (events and participants) (Tolerability assessments; repeated gemigliptin dosing, 50 mg/day, 23 participants): six AEs occurred in four participants | Adverse events considered possibly related to the study drug (Tolerability assessments; rhinorrhea, constipation, and headache): three AEs in three participants were considered possibly related to the study drug | half-life ([2]; day 1 of a previous study using 24 h sampling): 7.4 to 9.3 h | accumulation ([2]; previous multiple-dose study): accumulation was reported | half-life ([2]; previous multiple-dose study): approximately 17 h | half-life ([2]; previously reported by multiple-dose studies, sampling ≤72 h after the last dose): 16.6 to 20.1 h | mean t ½ [2, 6]: 16.7 to 21.3 h | t max [2, 6]: 0.5 to 5.1 h | inhibitory or induction potential (cytochrome P450 (CYP); gemigliptin and its metabolites, preclinical studies, ref Gemigliptin IB version 6.0, September 2012): very low | major metabolic route (cytochrome P450 (CYP); preclinical studies, ref Gemigliptin IB version 6.0, September 2012): via cytochrome P450 (CYP) 3A4 | effects on cytochromes (cytochrome P450 (CYP); stated as known, no reference given): no significant effects on cytochromes | protein binding [3]: no strong protein-binding characteristics

CCC1=C(C)CN(C(=O)NCCc2ccc(S(=O)(=O)NC(=O)N[C@H]3CC[C@H](C)CC3)cc2)C1=O [Glimepiride]
t max, median (min–max) [1, 7]: 3.0 (2.0–5.0) h | t max, median (min–max) [1, 8]: 4.0 (2.0–5.0) h | Pharmacokinetic effect on the co-administered drug [1]: no pharmacokinetic effects on steady-state gemigliptin | accumulation ([4]; after multiple dosing): without accumulation | oral absorption ([4]; after oral administration): completely absorbed | AUClast (geometric mean) [4, 9]: 8,753 ng · h/mL | geometric C max mean [4, 9]: 1,084 ng/mL | half-life [4]: < 5 h | accumulation ([4]; multiple doses, 1 day vs 7 days, T2DM patients): does not accumulate | t max ([4]; T2DM patients): 2.4 to 3.75 h | t max ([4]; healthy volunteers): 0.7 to 2.8 h | mean AUC [4, 10]: 1,297 μg/L · h | mean C max [4, 10]: 0.3078 µg/mL

CCC1=C(C)CN(C(=O)NCCc2ccc(S(=O)(=O)NC(=O)NC3CCC(CO)CC3)cc2)C1=O (stereo not drawn) [M1]
t max, median (min–max) [1, 7]: 4.0 (3.0–6.0) h | t max, median (min–max) [1, 8]: 4.0 (3.0–6.0) h | AUClast, mean (SD) [1, 11]: 189.88 (52.77) ng · h/mL | C max, mean (SD) [1, 11]: 28.26 (8.40) ng/mL

OC(Cn1cncn1)(Cn1cncn1)c1ccc(F)cc1F [fluconazole]
effect on plasma concentrations of glimepiride [5]: increase plasma concentrations of glimepiride

CC#CCn1c(N2CCC[C@@H](N)C2)nc2c1c(=O)n(Cc1nc(C)c3ccccc3n1)c(=O)n2C [linagliptin]
pharmacokinetics on coadministration of linagliptin and glyburide ([5]; linagliptin 5 mg/day × 6 days, glyburide single-dose 1.75 mg): not affected

N[C@@H](CC(=O)N1CCn2c(nnc2C(F)(F)F)C1)Cc1cc(F)c(F)cc1F [sitagliptin]
effect on the pharmacokinetics of glyburide [5]: does not affect the pharmacokinetics of glyburide
